Several values for one entry are separate records, joined by “and”; a condition that tells them apart may be missing. Equal entries are not always repeated. Where two headings read alike, the source gives them in different places.
Experiments:
[1] = target: heteromeric Kv7.2/7.3 channels (Homo sapiens, UniProt O43525+O43526); experiment: DiC8-PI; assay type: cell-based
In short: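 CHO cells stably cotransfected with human Kv7.2 and Kv7.3. Patches at 22 ± 0.5°C were excised inside-out and held at 0 mV. Bath was 165 mM KCl, 5 mM HEPES, 10 mM EGTA, pH 7.2, with 0.1 µM ATPγS. The PI(4,5)P2 analog was given by piezo microperfusion, rising from 0.1 to 300 µM, 30 s–2 min per step. Popen was taken over the last 20 s, corrected for channel number, with control subtracted. 11–29 patches per concentration. Weighted two-component Hill fit, shared nH.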

homomeric Kv7.2 channels [2] = target: T1, homomeric Kv7.2 channels (Homo sapiens, UniProt O43526); experiment: DiC8-PI; assay type: cell-based; settings: single-component Hill fit
In short: (§1)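 HM1-CHO cells (human M1 receptor) were transiently transfected with human Kv7.2 or Kv7.3 A315T, plus EGFP. Excised inside-out patches were held at 0 mV, 22°C, with 0.1 µM ATPγS in the pH 7.2 KCl bath. The PI(4,5)P2 analog was applied in incremental concentrations. Popen was corrected for channel number. Single-component Hill fit. n = 7–19 patches (Kv7.2) and 7–15 patches (Kv7.3T).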

homomeric Kv7.3 channels = settings: ref Li et al., 2005; cited from earlier work
[3] = target: T2, homomeric Kv7.3^T (A315T) channels (Homo sapiens, UniProt O43525, A315T); experiment: DiC8-PI; assay type: cell-based; settings: single-component Hill fit
T2 sequence (O43525 1-872 A315T): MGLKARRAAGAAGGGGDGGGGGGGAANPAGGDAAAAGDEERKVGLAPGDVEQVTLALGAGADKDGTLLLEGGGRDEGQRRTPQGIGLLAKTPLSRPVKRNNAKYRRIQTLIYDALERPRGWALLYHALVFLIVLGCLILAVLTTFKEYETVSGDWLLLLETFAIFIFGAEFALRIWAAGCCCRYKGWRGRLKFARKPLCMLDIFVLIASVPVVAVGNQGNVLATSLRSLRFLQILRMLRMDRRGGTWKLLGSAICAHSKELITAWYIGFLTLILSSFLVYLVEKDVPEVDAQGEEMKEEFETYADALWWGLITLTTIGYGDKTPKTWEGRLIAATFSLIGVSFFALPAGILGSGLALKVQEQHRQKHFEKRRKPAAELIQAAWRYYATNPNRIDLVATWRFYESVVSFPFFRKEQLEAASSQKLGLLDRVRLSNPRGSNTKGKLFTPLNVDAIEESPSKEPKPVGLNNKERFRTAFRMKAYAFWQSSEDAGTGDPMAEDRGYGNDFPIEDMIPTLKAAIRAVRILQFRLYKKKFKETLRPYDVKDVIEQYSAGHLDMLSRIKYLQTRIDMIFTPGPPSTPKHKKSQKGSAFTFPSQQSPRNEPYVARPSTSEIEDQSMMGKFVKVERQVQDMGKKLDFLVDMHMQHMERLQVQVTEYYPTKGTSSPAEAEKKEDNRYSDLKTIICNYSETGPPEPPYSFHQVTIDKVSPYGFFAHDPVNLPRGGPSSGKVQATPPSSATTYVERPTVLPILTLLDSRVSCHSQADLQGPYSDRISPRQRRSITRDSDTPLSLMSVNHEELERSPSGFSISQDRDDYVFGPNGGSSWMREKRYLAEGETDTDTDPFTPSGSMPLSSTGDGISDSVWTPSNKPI
In short: as §1

homomeric Kv7.2 channels [4] = target: T1, homomeric Kv7.2 channels; settings: ref Li et al., 2005; cited from earlier work
[5] = test system: homomeric Kv7(EEE) channels; settings: expressed as homomers; ref Hernandez et al., 2008; cited from earlier work
[6] = target: heteromeric Kv7.2/Kv7.3(EEE) channels (Homo sapiens, UniProt O43525+O43526, K462E/K469E/R471E); experiment: DiC8-PI; assay type: cell-based; settings: single-component fit
In short: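 CHO cells expressing WT Kv7.2 with Kv7.3 […]. Excised inside-out patches were held at 0 mV, 22°C, in 165 mM KCl, 5 mM HEPES, 10 mM EGTA, pH 7.2, with 0.1 µM ATPγS. The PI(4,5)P2 analog was applied in incremental concentrations by fast piezo microperfusion. Popen was taken over the last 20 s and corrected for channel number. n = 8–13 patches.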

[7] = test system: Kv7.2/Kv7.3(EEE) mutant channels; experiment: Activation model fitted to the DiC8-PI; assay type: cell-based
In short: (§2)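 A binding/gating scheme was fitted to mean inside-out patch Popen–concentration data for the water-soluble PI(4,5)P2 analog: Kv7.2/Kv7.3 from 20–49 patches, Kv7.2/Kv7.3(EEE) from 8–13 patches. The scheme has two pairs of independent high-affinity (K3, Kv7.3) and low-affinity (K2, Kv7.2) sites and three open states (E3, E2, E1). Occupancies follow mass action with microscopic reversibility. Popen is the sum of the open-state occupancies.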

Kv7.2/Kv7.3 channels = experiment: Activation model fitted to the DiC8-PI; assay type: cell-based, human
In short: as §2

[8] = test system: coexpressed Kv7.2 and Kv7.3 subunits; settings: ref Li et al., 2005; cited from earlier work
[9] = test system: concatenated Kv7.2-7.3 channels; experiment: DiC8-PI; assay type: cell-based; settings: n = 9-21
In short: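 HM1-CHO cells were transiently transfected with concatenated Kv7.2-7.3 cDNA plus an EGFP plasmid using Lipofectamine 2000. Inside-out patches at 0 mV and 22°C, in 165 mM KCl/HEPES/EGTA bath, pH 7.2, with 0.1 µM ATPγS. Stepwise PI(4,5)P2 analog, 0.1–300 µM, by fast perfusion. Popen was taken over the last 20 s and corrected for channel number. n = 9–21 patches per concentration.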

[10] = test system: concatemeric Kv7.2/Kv7.3 dimer; settings: ref Hadley et al., 2003; cited from earlier work
[11] = test system: coexpressed Kv7.2 and Kv7.3; settings: cited from earlier work
[12] = patches with only a single active channel

Sequence of heteromeric Kv7.2/7.3 channels (O43525 whole entry, the tested form may be a part): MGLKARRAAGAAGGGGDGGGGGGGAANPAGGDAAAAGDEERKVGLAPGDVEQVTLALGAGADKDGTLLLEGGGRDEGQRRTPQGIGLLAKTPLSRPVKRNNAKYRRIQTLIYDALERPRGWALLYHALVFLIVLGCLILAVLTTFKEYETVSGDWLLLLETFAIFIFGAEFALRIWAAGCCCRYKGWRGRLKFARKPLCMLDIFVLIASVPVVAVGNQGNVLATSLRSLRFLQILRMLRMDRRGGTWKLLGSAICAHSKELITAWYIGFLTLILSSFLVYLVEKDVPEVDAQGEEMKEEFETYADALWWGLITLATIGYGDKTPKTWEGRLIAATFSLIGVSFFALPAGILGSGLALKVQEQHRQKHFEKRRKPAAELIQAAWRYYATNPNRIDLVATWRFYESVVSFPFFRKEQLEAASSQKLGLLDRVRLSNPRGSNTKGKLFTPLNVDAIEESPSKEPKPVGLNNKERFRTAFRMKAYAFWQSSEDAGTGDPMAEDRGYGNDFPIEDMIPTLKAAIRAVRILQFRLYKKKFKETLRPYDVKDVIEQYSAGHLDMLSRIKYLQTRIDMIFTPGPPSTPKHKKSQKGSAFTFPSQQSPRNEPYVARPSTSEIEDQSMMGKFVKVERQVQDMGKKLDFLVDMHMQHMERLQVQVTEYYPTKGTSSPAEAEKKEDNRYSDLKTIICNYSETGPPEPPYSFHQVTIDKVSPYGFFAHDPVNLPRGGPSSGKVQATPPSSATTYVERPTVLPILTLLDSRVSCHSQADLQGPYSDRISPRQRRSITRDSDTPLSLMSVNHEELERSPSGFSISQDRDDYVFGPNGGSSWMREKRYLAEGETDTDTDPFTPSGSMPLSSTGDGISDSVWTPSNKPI
Sequence of heteromeric Kv7.2/7.3 channels (O43526 whole entry, the tested form may be a part): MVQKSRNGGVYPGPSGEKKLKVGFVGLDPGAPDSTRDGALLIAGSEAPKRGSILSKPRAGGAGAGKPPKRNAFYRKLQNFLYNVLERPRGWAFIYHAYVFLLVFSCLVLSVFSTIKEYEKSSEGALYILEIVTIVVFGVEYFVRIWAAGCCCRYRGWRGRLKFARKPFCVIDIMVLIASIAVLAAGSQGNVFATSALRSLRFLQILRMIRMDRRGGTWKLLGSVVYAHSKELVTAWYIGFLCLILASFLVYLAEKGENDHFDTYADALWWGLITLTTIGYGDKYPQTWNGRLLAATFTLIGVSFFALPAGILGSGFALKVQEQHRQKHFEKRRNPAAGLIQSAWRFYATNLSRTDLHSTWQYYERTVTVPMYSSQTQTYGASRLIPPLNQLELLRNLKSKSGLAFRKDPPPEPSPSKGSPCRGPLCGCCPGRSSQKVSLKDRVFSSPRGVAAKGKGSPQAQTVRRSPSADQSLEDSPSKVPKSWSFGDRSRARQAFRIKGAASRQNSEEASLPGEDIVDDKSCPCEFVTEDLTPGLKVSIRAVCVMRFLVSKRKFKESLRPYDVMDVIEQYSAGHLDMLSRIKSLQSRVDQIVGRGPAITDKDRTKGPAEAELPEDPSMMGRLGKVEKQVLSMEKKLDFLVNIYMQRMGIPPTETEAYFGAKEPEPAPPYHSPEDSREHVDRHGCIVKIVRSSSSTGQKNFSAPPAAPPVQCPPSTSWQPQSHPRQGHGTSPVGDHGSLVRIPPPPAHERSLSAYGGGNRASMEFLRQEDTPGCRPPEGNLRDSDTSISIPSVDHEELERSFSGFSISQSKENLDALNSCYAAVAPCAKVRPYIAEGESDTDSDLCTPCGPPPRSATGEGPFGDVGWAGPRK
T1 sequence (O43526 whole entry): as the sequence (O43526 whole entry, the tested form may be a part) above
Sequence of heteromeric Kv7.2/Kv7.3(EEE) channels (O43525 whole entry K462E/K469E/R471E, the tested form may be a part): as the sequence (O43525 whole entry, the tested form may be a part) above, with K462E, K469E, R471E counted along it
Sequence of heteromeric Kv7.2/Kv7.3(EEE) channels (O43526 whole entry, the tested form may be a part): as the sequence (O43526 whole entry, the tested form may be a part) above

SMILES: CCCCCCCC(=O)OC[C@H](COP(=O)(O)O[C@@H]1[C@H](O)[C@H](O)[C@@H](OP(=O)(O)O)[C@H](OP(=O)(O)O)[C@H]1O)OC(=O)CCCCCCC [DiC8-PI(4,5)P2, dioctanoylphosphatidyl-4,5-bisphosphate]
- Popen(max1) ([1]; component 1, single- and pauci-channel patches, 0 mV): 0.2 ± 0.0073 and ~0.2
- Popen(max2) ([1]; component 2, single- and pauci-channel patches, 0 mV): 0.6 ± 0.0012
- Hill coefficient ([1]; constrained the same for both components, single- and pauci-channel patches): 1.4 ± 0.06 and ~1.4
- Popen at full opening ([1]; higher ligand concentrations, 0 mV): ~0.8
- partial channel opening, % of the maximum Popen ([1]; low concentrations, binding to Kv7.3 subunit): ~25%
- Hill coefficient nH [1, 12]: 1.6 ± 0.36
- Popen(max1) [1, 12]: 0.28 ± 0.045
- Popen(max2) [1, 12]: 0.61 ± 0.0074
- factor between apparent affinities of high- and low-affinity sites ([1]; two-component curves): about 60
- Hill coefficient nH (homomeric Kv7.2 channels [2]): 0.76 ± 0.08
- EC50 (homomeric Kv7.2 channels [2]; 0 mV): 76.2 µM and 76 µM
- EC50 (homomeric Kv7.3 channels): 2.6 µM
- Hill slope (homomeric Kv7.3 channels): 1.33
- Hill coefficient nH [3]: 0.95 ± 0.2
- EC50 ([3]; 0 mV): 3.6 ± 1 µM
- Hill slope (homomeric Kv7.2 channels [4]): 0.97
- fold less sensitive than WT channels [5]: > 100 fold
- Hill coefficient nH [6]: 1.1 ± 0.1
- EC50 ([6]; maximum Popen undetermined): 265 ± 74 µM
- E1 ([7]; model 4 free fit): 0.89 ± 0.43
- E2 ([7]; model 4 free fit): 0.00
- E3 ([7]; model 4 free fit): 0.04 ± 0.14
- Po (max) ([7]; model 4 free fit): 0.47
- maximum open probability Po3 (both Kv7.3 sites occupied) ([7]; model 4 prediction, at 10 µM): 0.027
- Kd ([7]; read-out: K3, model 4 free fit): 0.94 µM
- Po (max) (Kv7.2/Kv7.3 channels; model 4): 0.82
- E1, gating equilibrium constant (Kv7.2/Kv7.3 channels; model 4, all four sites occupied): 4.42 ± 0.61
- E2, gating equilibrium constant (Kv7.2/Kv7.3 channels; model 4, two high- and one low-affinity site occupied): 0.46 ± 0.39
- E3, gating equilibrium constant (Kv7.2/Kv7.3 channels; model 4, two high-affinity sites occupied): 0.26 ± 0.07
- concentration at which Po3 peaks (Kv7.2/Kv7.3 channels; model 4 prediction): around 7 µM
- peak open probability Po3 (only Kv7.3 subunits bound) (Kv7.2/Kv7.3 channels; model 4 prediction, around 7 µM): 0.145
- EC50 [8]: 40 µM
- concentration-response curve compared with K2/3-CHO cells [9]: very similar biphasic

SMILES: CC[N+](CC)(CC)CC [TEA, tetraethylammonium]
- Hill slope of TEA inhibition [10]: 0.97 ± 0.12
- Hill slope of TEA inhibition ([11]; ref Shapiro et al. [2000]): 0.58
- Hill slope of TEA inhibition ([11]; single binding site equation, ref Hadley et al., 2003): 0.98 ± 0.02

From article PMC3382723 (The Journal of General Physiology, 2012)
